Compounds with a hit are over-represented: about 4% of the library has one in this group of screens.
NTR1 ag: agonists of human neurotensin receptor NTR1; NTR1-U2OS beta-arrestin-GFP spot imaging, agonist mode; P30989; AID 493036; activation, % at 20 µM; 330,000 compounds, 0.17% hits;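 active = activation at or above 40% of the spot to cytoplasm intensity ratio, with at least 20 cells analyzed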
CHO parental Ca: signal in parental CHO cells, OX1R antagonist counter-screen. parental CHO-K1, ATP-induced calcium, Fluo-8 fluorescence. inhibition, % at 5.6 µM. 330,000 compounds, 0.63% hits. AID 463079;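 active = inhibition above that plate's mean sample inhibition plus 3 SD, cut at about 26% in these data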
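Material: Parental CHO cells | Reagent: ATP | Compound dosing: Single nominal dose of 5.6 µM per compound | Detection: Intracellular calcium via Fluo-8 no-wash fluorescent dye | Read-out: % inhibition of ATP-induced calcium mobilization | Benchmarks: Low control ATP plus DMSO, high control DMSO only | Replicates: Singlicate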
TAAR1 antag: human TAAR1 antagonism. CHO RD-HGA16 TAAR1, Fluo-8 calcium fluorescence, antagonist. inhibition, % at 3 µM. 360,000 compounds, 1.5% hits. AID 624466;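 active = inhibition above a per-plate cutoff, the mean inhibition of test compounds on that plate plus 3 SD, cut at about 49% in these data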
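Material: CHO RD-HGA16 cells bearing hTAAR1; compound dosing: one-point dosing, 3 µM nominal final; schedule: dye loading 75 min at 37 °C, then 30 min room temperature; measured by: calcium fluorescence with Fluo-8; control set: vehicle and agonist controls; replication: n of 1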
OX1R antag-1: antagonists of human orexin 1 receptor (OX1R) | O43613 | OX1R-expressing cells, FRET antagonist read-out | inhibition, % at 6.6 µM | 330,000 compounds, 1.8% hits | AID 485270; in the data active = inhibition mostly above about 38%, no sharp cut-off; inactive = mostly below about 40%
Target sequence (O43613 whole entry, looked up): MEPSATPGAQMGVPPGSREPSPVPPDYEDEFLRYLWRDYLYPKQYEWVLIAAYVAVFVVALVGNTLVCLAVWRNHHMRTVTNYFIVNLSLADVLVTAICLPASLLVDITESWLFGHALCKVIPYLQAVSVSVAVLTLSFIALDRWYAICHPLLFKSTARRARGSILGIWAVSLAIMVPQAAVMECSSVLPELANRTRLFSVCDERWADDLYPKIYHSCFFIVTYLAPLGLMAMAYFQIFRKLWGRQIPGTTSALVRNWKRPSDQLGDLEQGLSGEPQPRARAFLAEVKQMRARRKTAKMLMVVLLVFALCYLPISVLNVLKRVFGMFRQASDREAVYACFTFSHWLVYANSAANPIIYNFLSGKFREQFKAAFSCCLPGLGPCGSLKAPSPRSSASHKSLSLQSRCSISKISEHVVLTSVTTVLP
TAAR1 ag: agonists of human TAAR1. activation, % at 3 µM. 360,000 compounds, 0.99% hits. Q96RJ0. CHO RD-HGA16 TAAR1, Fluo-8 calcium fluorescence; vehicle wells 0%, saturating PEA agonist 100%. AID 624467;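 active = activation above the mean activation of all test compounds in the run plus 3 SD, cut at about 38% in these data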
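System: CHO RD-HGA16 cells carrying human TAAR1 plus Gα16; Incubation: 17-24 h seeding, 75 min 37 °C dye, 30 min RT; Measured by: Fluo-8 fluorescence, 5 s baseline then 140 s kinetic read; Control set: DMSO and PEA EC100; Replication: single well for each compound.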
OX1R antag-2: human HCRTR1 antagonism; CHO/OX1R cells, Fluo-8 calcium fluorescence, orexin A; inhibition, % at 5 µM; 330,000 compounds, 0.43% hits; AID 434989;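 active = inhibition above its plate's threshold, mean inhibition of all tested compounds on the plate plus 3 SD, cut at about 37% in these data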
nonsel antag count: nonselective antagonist in TAAR1 antagonist counter-screen. shares compounds with TAAR1 antag. counterscreen cell line, calcium fluorescence, antagonist mode. inhibition, % at 3 µM. 2,400 compounds, 77% hits. AID 651780; in the data active = inhibition above about 22%;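 also: CHO-Ga16 host cells stimulated with ATP at an EC80 level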
TAAR1 antag conf: human TAAR1 antagonism, confirmed | 2,400 compounds, 40% hits | shares compounds with TAAR1 antag | TAAR1-expressing cells, fluorescence antagonist read-out | inhibition, % at 3 µM; in the data active = inhibition above about 49%;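 also: CHO-Ga16 host cells challenged with agonist PEA near its EC80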
Ga16 nonsel ag: nonselective Ga16 agonist in TAAR1 antagonist counter-screen. AID 651953. shares compounds with TAAR1 antag. 2,400 compounds, 18% hits. Ga16-expressing cells, calcium fluorescence, agonist counterscreen. activation, % at 3 µM; in the data active = activation above about 12%
TAAR1 ag counter: counter-screen for human TAAR1 antagonists: TAAR1 agonists; activation, % at 3 µM; shares compounds with TAAR1 antag; hTAAR1 cell line, fluorescence activation, agonist mode; 2,400 compounds, 2% hits; AID 651955; in the data active = activation above about 37%;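 also: CHO cells stably expressing TAAR1 with calcium dye readout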
Each line names hits and unclear results; the compound was inactive in the other large screens (follow-up assays come after a bar, where shown); ! = a repeat was not active.

O=C(Nc1cccc(C(=O)Nc2ccc(Br)cc2)c1)c1ccccc1	TAAR1 antag 76 | nonsel antag count 44 | TAAR1 antag conf 57 | Ga16 nonsel ag inactive | TAAR1 ag counter inactive
O=C(CN1CCN(c2ccccn2)CC1)Nc1ccccc1C(=O)Nc1ccccc1	TAAR1 antag 65 | nonsel antag count 27 | TAAR1 antag conf inactive | Ga16 nonsel ag inactive | TAAR1 ag counter inactive
COC(=O)C1(C)NC(c2ccc(O)cc2)C2C(=O)N(c3ccc(C)cc3)C(=O)C21 (stereo unspecified)	none
Cc1ccc(NC(=O)CN(C)C(=O)c2cc(-c3cccs3)nn2-c2ccccc2)cc1	TAAR1 antag 55 | nonsel antag count 22 | TAAR1 antag conf inactive | Ga16 nonsel ag inactive | TAAR1 ag counter inactive
C#CCOCCOCCOCCNc1nc(N2CCOCC2)nc(N2CCN(C(=O)[C@H](C)n3cc(CCC(=O)O)nn3)CC2)n1	TAAR1 antag 107 (no result: NTR1 ag, CHO parental Ca, OX1R antag-1, OX1R antag-2) | nonsel antag count inactive | TAAR1 antag conf inactive | Ga16 nonsel ag inactive | TAAR1 ag counter inactive
COc1ccccc1N(CC(=O)NCCSCc1ccccc1)S(=O)(=O)c1ccc(C)cc1	none
COc1cccc(CNC(=O)N2CCN(c3ccccc3Cl)CC2)c1	TAAR1 antag 49.4 | nonsel antag count 21.8 | TAAR1 antag conf inactive | Ga16 nonsel ag inactive | TAAR1 ag counter inactive
CC1CC(C)CN(S(=O)(=O)CCNC(=O)c2ccccc2)C1 (stereo unspecified)	none
O=C(COC(=O)/C=C/c1cn(-c2ccccc2)nc1-c1ccc2c(c1)OCCO2)NC1CCS(=O)(=O)C1 (stereo unspecified)	TAAR1 antag 87 | nonsel antag count 40 | TAAR1 antag conf 55 | Ga16 nonsel ag inactive | TAAR1 ag counter inactive
COc1ccc(C(C)=O)cc1Cn1c(C)c(C(=O)NCc2ccc3c(c2)OCO3)sc1=O	none (no result: NTR1 ag, CHO parental Ca, OX1R antag-1, OX1R antag-2)
C#CCOCCOCCOCCNc1nc(N2CCN(C(=O)[C@H](CCCN=C(N)N)n3cc(C(N)[C@@H](C)CC)nn3)CC2)nc(N2CCN(C(=O)[C@H](CCCCN)n3cc([C@@H](N)[C@H](C)CC)nn3)CC2)n1 (stereo partly specified)	TAAR1 antag 109 | nonsel antag count inactive | TAAR1 antag conf inactive | Ga16 nonsel ag inactive | TAAR1 ag counter inactive
CCN1C(=O)/C(=C/C=C2\C=CN(CC)c3ccccc32)SC1=S	none (no result: NTR1 ag)
C=CCOc1cccc(C2/C(=C(\O)c3ccc4c(c3)OCCO4)C(=O)C(=O)N2CCN2CCOCC2)c1 (stereo unspecified)	none
COc1ccc(/C=C/C(=O)Nc2ccc(C)c(S(=O)(=O)N3CCOCC3)c2)cc1	TAAR1 antag 65 | nonsel antag count 31 | TAAR1 antag conf inactive | Ga16 nonsel ag 13 | TAAR1 ag counter inactive
C[C@H](CO)N1C[C@H](C)[C@@H](CN(C)S(=O)(=O)c2cccs2)Oc2c(NS(=O)(=O)c3cn(C)cn3)cccc2C1=O	none
CCN(CC)c1ccc(C=C2C(=O)OC3(CCCCC3)OC2=O)cc1	none
Cc1cc(N/C(=C\C(=O)c2ccccc2)c2ccccc2)ccc1Br	none (no result: NTR1 ag, CHO parental Ca, OX1R antag-1, OX1R antag-2)
CCCN(CC1CC1)C(=O)COC(=O)c1ccc2c(c1)C(=O)N(c1ccc(OCC)cc1)C2=O	TAAR1 antag 54.6 | nonsel antag count 30.4 | TAAR1 antag conf inactive | Ga16 nonsel ag inactive | TAAR1 ag counter inactive

Assay outcomes as filed in PubChem BioAssay.
